# Reference: ChEMBL document CHEMBL1275331, “Discovery of a novel 5-HT(3) antagonist/5-HT(1A) agonist 3-amino-5,6,7,8-tetrahydro-2-{4-[4-(quinolin-2-yl)piperazin-1-yl]butyl}quinazolin-4(3H)-one (TZB-30878) as an orally bioavailable agent for irritable bowel syndrome” (J Med Chem, 2010)
# Calls of active or inactive are those of the source. No cut-off for these calls is given here.
# Key:
# [1] = target: T1, 5-hydroxytryptamine receptor 3A (Homo sapiens, UniProt P46098); test: Binding affinity to human 5HT3 receptor
# T1 sequence (P46098 whole entry): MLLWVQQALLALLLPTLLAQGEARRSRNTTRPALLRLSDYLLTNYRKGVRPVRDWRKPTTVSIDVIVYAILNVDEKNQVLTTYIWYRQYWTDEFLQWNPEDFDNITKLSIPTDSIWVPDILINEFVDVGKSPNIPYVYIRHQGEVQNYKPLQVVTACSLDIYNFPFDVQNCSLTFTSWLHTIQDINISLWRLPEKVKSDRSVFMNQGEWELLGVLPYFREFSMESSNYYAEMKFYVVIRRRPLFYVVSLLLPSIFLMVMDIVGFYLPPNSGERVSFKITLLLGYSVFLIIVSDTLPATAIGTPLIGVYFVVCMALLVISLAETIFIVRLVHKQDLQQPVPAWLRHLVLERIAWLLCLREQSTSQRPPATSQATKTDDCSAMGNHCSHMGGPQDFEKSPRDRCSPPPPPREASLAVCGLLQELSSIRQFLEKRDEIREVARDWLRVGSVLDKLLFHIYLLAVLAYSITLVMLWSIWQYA
# Summary of the method: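 HEK-293 membranes expressing human 5-HT3 were incubated with 0.5 nmol/L [3H]BRL-43694 (final) for 60 min at 25 °C. Buffer: 50 mM Tris-HCl, 5 mM MgCl2, 1 mM EDTA, pH 7.5. Compound came from 270 μmol/L DMSO stock, diluted in buffer. Filtration was through GF/B presoaked in 0.5% polyethyleneimine, with two cold Tris washes. Run in duplicate or triplicate; percent inhibition calculated.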
# [2] = test system: Rattus norvegicus; test: Effect on 5HT1A receptor-mediated hypothermic effect in rat assessed as change in rectal temperature at 10 mg/kg, iv after 30 mins; format: functional, organism-based; design: dose 10 mg/kg
# Summary of the method: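 Rats were conditioned over 2 weeks and acclimated to the cage for 1 h before dosing (vehicle: saline with diluted HCl). Rectal temperature was recorded with a thermistor probe inserted 3 cm, before and 30 min after administration. The change in temperature was reported.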
# [3] = Displacement of [3H]GABA from rat cerebral cortex GABA(A) receptor; format: tissue-based
# [4] = target: Muscarinic acetylcholine receptor M3 (Homo sapiens, UniProt P20309); test: Displacement of [3H]4-DAMP from human recombinant muscarinic M3 receptor
# [5] = target: 5-hydroxytryptamine receptor 6 (Homo sapiens, UniProt P50406); test: Displacement of [3H]LSD from human recombinant 5HT6 receptor
# [6] = target: T2, 5-hydroxytryptamine receptor 1A (Homo sapiens, UniProt P08908); test: Binding affinity to human 5HT1A receptor
# T2 sequence (P08908 whole entry): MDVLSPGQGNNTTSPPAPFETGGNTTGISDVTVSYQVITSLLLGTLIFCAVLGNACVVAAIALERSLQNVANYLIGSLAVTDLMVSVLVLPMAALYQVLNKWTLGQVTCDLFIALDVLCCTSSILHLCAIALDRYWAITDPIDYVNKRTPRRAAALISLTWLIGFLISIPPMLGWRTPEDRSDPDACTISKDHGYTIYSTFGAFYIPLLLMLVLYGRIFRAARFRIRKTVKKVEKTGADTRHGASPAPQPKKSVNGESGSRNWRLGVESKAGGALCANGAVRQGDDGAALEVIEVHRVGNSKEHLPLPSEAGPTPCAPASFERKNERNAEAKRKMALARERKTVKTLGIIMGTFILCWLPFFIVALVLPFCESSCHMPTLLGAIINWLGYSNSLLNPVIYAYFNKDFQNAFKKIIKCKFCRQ
# Summary of the method: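 CHO-cell membranes with human 5-HT1A were incubated with 0.25 nmol/L [3H]8-OH-DPAT (final) for 60 min at 27 °C. Buffer: 50 mM Tris-HCl, 10 mM MgSO4, 0.5 mM EDTA, 0.1% ascorbic acid, pH 7.4. Compound came from 270 μmol/L DMSO stock, diluted in buffer. Filtration was through GF/C presoaked in 0.3% polyethyleneimine, with two cold Tris washes. Run in duplicate or triplicate; percent inhibition of binding calculated.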
# [7] = target: D(2) dopamine receptor (Homo sapiens, UniProt P14416); test: Displacement of [3H]spiperone from human recombinant dopamine D2 receptor
# [8] = target: T2, 5-hydroxytryptamine receptor 1A; test: Displacement of 8-hydroxy-[3H]DPAT from human recombinant 5HT1A receptor
# [9] = target: Neuromedin-K receptor (Homo sapiens, UniProt P29371); test: Displacement of [3H]SR142801 from human recombinant NK3 receptor
# [10] = target: Kappa-type opioid receptor (Cavia porcellus, UniProt P41144); test: Displacement of [3H]U69593 from guinea pig cerebellum kappa opioid receptor; format: tissue-based
# [11] = target: T3, 5-hydroxytryptamine receptor 3A (Cavia porcellus) (UniProt O70212); test: Inhibition of 5HT3 receptor-mediated contraction of guinea pig ileum at 0.1 umol/L after 20 mins relative to control; format: tissue-based
# T3 sequence (whole entry): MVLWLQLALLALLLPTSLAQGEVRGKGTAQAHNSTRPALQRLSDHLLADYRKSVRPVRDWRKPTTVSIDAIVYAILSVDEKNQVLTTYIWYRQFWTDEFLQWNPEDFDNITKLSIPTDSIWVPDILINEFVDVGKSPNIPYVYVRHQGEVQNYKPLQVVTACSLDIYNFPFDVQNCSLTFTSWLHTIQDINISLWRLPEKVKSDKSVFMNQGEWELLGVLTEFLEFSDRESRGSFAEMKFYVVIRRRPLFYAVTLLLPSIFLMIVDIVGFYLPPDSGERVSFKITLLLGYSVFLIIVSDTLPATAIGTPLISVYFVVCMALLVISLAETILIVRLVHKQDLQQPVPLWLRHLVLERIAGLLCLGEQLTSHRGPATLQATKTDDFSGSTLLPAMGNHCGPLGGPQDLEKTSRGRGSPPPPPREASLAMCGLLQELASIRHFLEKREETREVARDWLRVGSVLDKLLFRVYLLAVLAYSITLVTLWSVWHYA
# Summary of the method: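 Ileum strips in Tyrode solution at 37 °C, gassed 5% CO2/95% O2, isotonic contractions under 1 g load. After at least 3 stable contractions to 10 μM 2-methyl-5-HT, tissue exposed to compound or DMSO vehicle for 20 min, then 10 μM 2-methyl-5-HT re-added; contraction expressed as % inhibition of control.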
# [12] = test system: Rattus norvegicus; test: […] activity in rat assessed as inhibition of 5HT-induced bradycardia at 10 ug/kg, iv by von Benzold-Jarisch reflex assay; format: functional
# [13] = target: Histamine H2 receptor (Homo sapiens, UniProt P25021); test: Displacement of [125I]APT from human recombinant histamine H2 receptor
# [14] = target: Sodium-dependent noradrenaline transporter (Homo sapiens, UniProt P23975); test: Displacement of [3H]nisoxetine from human recombinant NET
# [15] = test system: Rattus norvegicus; test: Reduction in wrap restraint stress-induced defecation in rat diarrhea-predominant irritable bowel syndrome model at 1 to 10 mg/kg, po administered 1 hr prior to induction of stress; format: functional, organism-based
# Summary of the method: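 Lightly anesthetized rats had upper bodies wrapped with adhesive tape, then returned to observation cages; feces counted 1 h after wrapping. Compound or vehicle given orally 1 h before restraint; unwrapped animals as normal group. n = 8 per group, mean (SD); Wilcoxon and nonparametric Dunnett's tests.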
# [16] = target: Adenosine receptor A1 (Homo sapiens, UniProt P30542); test: Displacement of [3H]DPCPX from human recombinant adenosine A1 receptor
# Chain of Adenosine receptor A1 (P30542 whole entry): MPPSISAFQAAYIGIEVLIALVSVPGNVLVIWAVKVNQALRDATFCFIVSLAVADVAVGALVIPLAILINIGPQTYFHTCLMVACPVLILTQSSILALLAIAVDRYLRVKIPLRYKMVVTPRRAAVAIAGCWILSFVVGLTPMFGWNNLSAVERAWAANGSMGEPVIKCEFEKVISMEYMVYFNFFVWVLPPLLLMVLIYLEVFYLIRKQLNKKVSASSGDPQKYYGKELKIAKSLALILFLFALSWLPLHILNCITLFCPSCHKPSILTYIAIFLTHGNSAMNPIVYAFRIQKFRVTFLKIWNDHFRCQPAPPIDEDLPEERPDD
# Chain of D(2) dopamine receptor (P14416 whole entry): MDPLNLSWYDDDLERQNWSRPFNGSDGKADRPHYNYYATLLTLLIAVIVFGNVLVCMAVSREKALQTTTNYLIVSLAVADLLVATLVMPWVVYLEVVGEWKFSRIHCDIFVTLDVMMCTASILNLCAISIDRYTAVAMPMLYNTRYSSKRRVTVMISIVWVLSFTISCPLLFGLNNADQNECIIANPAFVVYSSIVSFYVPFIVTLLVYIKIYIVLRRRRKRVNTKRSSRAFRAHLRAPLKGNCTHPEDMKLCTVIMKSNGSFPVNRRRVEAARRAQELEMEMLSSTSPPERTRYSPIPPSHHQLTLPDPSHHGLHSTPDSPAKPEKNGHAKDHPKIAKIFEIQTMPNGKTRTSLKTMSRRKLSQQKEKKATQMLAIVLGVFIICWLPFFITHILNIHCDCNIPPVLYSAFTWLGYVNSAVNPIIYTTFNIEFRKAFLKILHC
# Chain of Kappa-type opioid receptor (P41144 whole entry): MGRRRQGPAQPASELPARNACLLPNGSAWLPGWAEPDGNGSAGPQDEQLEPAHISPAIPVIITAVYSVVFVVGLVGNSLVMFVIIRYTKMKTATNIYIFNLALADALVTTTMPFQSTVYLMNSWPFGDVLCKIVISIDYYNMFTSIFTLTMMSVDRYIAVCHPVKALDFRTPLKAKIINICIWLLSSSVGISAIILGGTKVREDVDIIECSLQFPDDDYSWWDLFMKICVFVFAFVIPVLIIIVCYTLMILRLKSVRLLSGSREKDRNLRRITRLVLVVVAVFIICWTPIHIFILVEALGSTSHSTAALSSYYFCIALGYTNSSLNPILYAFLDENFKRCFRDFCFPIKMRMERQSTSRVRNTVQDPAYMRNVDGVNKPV
# Chain of Neuromedin-K receptor (P29371 whole entry): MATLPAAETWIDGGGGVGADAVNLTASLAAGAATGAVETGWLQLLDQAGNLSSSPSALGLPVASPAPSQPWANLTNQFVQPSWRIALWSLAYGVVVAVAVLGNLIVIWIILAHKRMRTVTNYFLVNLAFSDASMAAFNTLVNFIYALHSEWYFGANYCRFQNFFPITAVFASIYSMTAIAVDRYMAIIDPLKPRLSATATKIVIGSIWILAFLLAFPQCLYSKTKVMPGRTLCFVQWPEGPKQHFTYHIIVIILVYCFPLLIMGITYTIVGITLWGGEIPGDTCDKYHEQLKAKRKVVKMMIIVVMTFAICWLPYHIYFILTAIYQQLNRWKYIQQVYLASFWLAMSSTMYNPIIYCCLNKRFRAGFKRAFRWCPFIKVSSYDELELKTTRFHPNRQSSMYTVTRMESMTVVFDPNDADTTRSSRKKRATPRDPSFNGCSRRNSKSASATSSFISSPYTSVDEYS
# Chain of 5-hydroxytryptamine receptor 6 (P50406 whole entry): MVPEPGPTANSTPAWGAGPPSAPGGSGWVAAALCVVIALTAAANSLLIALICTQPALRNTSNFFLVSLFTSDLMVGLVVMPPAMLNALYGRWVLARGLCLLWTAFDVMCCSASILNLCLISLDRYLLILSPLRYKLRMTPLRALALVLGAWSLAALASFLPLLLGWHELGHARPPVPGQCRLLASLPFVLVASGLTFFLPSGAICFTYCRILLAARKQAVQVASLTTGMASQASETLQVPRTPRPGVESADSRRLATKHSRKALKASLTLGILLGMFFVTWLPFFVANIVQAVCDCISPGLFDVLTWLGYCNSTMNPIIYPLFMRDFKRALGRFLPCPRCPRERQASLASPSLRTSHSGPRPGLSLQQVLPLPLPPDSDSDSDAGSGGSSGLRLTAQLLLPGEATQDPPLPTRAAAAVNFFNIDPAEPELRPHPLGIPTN
# Chain of Histamine H2 receptor (P25021 whole entry): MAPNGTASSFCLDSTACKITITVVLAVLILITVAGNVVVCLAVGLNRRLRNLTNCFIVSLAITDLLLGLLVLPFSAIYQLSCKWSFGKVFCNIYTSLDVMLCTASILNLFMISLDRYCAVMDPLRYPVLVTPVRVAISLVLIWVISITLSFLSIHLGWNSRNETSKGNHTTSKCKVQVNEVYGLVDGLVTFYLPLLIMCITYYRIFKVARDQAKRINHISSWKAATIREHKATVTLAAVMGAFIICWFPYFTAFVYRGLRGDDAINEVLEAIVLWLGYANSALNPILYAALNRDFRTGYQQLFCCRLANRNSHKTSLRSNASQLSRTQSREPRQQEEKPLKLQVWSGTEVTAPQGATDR
# Chain of Muscarinic acetylcholine receptor M3 (P20309 whole entry): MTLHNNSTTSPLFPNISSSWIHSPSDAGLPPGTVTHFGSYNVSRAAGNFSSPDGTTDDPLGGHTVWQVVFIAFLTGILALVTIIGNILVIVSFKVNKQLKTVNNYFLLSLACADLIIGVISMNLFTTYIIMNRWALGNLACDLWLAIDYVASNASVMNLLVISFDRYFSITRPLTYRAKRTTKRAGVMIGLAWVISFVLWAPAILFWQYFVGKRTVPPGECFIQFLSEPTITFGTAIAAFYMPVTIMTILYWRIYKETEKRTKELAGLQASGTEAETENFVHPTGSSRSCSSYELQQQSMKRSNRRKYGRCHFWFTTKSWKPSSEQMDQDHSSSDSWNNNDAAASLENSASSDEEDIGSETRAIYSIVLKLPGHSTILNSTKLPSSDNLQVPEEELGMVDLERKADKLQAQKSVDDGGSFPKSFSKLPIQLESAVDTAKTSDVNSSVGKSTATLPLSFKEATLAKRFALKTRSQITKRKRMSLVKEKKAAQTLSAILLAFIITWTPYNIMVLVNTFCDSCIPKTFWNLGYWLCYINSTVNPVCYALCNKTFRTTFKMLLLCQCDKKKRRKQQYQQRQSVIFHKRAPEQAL
# Chain of Sodium-dependent noradrenaline transporter (P23975 whole entry): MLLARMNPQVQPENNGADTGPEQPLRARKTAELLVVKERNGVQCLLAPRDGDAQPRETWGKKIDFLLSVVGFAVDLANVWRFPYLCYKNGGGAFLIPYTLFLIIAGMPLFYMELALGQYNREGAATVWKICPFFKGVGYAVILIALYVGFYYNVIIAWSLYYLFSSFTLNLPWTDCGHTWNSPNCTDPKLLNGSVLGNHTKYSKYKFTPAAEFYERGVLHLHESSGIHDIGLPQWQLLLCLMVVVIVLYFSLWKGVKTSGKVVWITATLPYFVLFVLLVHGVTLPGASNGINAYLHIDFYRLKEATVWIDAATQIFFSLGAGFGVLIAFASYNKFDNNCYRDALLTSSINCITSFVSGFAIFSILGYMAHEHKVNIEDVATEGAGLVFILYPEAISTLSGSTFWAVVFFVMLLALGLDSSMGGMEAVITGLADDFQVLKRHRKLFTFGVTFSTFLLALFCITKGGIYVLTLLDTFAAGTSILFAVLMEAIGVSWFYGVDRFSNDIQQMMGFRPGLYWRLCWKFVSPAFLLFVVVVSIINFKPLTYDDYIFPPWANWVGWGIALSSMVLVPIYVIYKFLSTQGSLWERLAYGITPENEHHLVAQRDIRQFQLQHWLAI
structure (smiles),measurement,setting,value
Nn1c(CCCCN2CCN(c3ccc4ccccc4n3)CC2)nc2c(c1=O)CCCC2,Ki,[1],4.72 nM
same,deltaT,[2],-1.4 °C
same,IC50,[3],> 1000 nM
same,IC50,[4],> 1000 nM
same,IC50,[5],> 1000 nM
same,Ki,[6],0.701 nM
same,IC50,[7],> 1000 nM
same,IC50,[8],> 1.36 nM
same,IC50,[9],> 1000 nM
same,IC50,[10],> 1000 nM
same,inhibition,[11],70.4%
same,inhibition in vivo at 0.01 mg/kg,[12],≤ 64%
same,IC50,[13],> 1000 nM
same,IC50,[14],> 1000 nM
same,inhibition,[15],Active
same,IC50,[16],> 1000 nM
